According to ChEMBL document CHEMBL1144880, “Identification of phenylisoxazolines as novel and viable antibacterial agents active against Gram-positive pathogens” (J Med Chem, 2003):

Legend:
[1] = Oral bioavailability in rat (Sprague-Dawley) (male) (dose 10 mg/kg i.v.); assay type: ADME, organism-based; settings: in vivo
Outline: (§1)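 Male Sprague-Dawley rats dosed intravenously or orally. Intact compound measured in plasma by HPLC-UV after protein-precipitation sample preparation. Half-life reported as harmonic mean apparent terminal disposition half-life. Bioavailability is absolute oral bioavailability. Some comparator values are archival data.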

[2] = Oral bioavailability in rat (Sprague-Dawley) (male) (dose 25 mg/kg p.o.); assay type: ADME, organism-based; settings: in vivo; outline: as §1
[3] = Cmax value in Male Sprague-Dawley Rat at dose 10 (mg/kg iv); assay type: ADME, organism-based; design: dose 10 mg/kg, route intravenous; settings: in vivo; outline: as §1
[4] = Cmax value in Male Sprague-Dawley Rat at dose 25 (mg/kg po); assay type: ADME, organism-based; design: dose 25 mg/kg, route oral; settings: in vivo; outline: as §1
[5] = Tmax value in Male Sprague-Dawley Rat at dose 25 (mg/kg po) [tmax (h)]; assay type: ADME, organism-based; settings: in vivo; outline: as §1
[6] = Volume distribution in Male Sprague-Dawley Rat (10 mg/kg iv); assay type: ADME, organism-based; settings: in vivo, read-out: Vss
Outline: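 Male Sprague-Dawley rats given the compound intravenously. Intact compound in plasma was measured by HPLC-UV after protein-precipitation sample preparation.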

[7] = Harmonic mean apparent terminal disposition half-life [t1/2beta (h)] in Male Sprague-Dawley Rat at dose 10 (mg/kg iv); assay type: ADME, organism-based; settings: in vivo, read-out: T1/2 beta (converted); outline: as §1
Rattus norvegicus = species: Rattus norvegicus; assay: Compound was evaluated for metabolic stability via In vitro Rat 5E6 cell at 50 uM concentration; assay type: functional
[8] = Plasma clearance in Male Sprague-Dawley Rat (10 mg/kg iv); assay type: ADME, organism-based; outline: as §1

Molecule `CC(=O)NC[C@H]1CN(c2ccc(N3CCN(C(=O)CO)CC3)c(F)c2)C(=O)O1` [EPEREZOLID] has an F [1] of 100%, a bioavailability [2] of 56% and a Cmax [3] of 20800 ng/mL. The Cmax [4] was 2260 ng/mL, the Tmax [5] was 1.33 h and the Vd [6] was 0.99 L/kg. For the same molecule, the half-life [7] was 0.96 h, the “Remaining at 40 min” value (Rattus norvegicus) was 102% and the clearance [8] was 24.9 mL/min/kg.
